Experimental findings from ChEMBL document CHEMBL4725388, “Characterization of Aminobenzylphenols as Protein Disulfide Isomerase Inhibitors in Glioblastoma Cell Lines” (J Med Chem, 2020) are described below.

Usually pIC50 stands for −log10 of the IC50, conventionally taken in molar units. The inhibition is the change of the read-out against control, counted positive when it falls. For orientation: ΔTm means the change in melting temperature against a reference sample.

Series [1] has as its target T1, Protein disulfide-isomerase A3 (Homo sapiens, UniProt P30101).
T1 sequence (P30101 whole entry): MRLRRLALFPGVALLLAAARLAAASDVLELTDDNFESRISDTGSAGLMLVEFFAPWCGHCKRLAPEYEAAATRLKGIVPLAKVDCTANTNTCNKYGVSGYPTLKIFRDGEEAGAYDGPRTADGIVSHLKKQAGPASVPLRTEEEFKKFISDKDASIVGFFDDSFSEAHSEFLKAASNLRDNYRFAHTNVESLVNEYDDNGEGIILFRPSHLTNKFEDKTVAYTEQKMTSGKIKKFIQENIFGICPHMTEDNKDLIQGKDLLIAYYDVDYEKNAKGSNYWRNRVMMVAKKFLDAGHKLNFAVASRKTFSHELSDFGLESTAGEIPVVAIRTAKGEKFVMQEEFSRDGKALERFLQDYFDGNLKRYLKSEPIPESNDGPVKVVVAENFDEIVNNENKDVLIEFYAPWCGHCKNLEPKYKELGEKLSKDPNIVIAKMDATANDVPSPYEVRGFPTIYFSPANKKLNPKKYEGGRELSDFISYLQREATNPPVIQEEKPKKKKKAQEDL
The series is described as follows: Inhibition of N-(4-(5,5-Difluoro-1,3,7,9-tetramethyl-5H-4(Gamma4),5(Gamma4)-dipyrrolo[1,2-c:2',1'-f][1,3,2]diazaborinin-10-yl))-N-(2-(4-((6-hydroxybenzo[d]-[1,3]dioxol-5-yl)(piperidin-1-yl)methyl)benzamido)ethyl)-benzamide binding to recombinant PDIA3 (unknown origin) measured after 24 hrs by PAGE analysis.

Series [2] deals with T2, Protein disulfide-isomerase (Homo sapiens, UniProt P07237). Briefly: Inhibition of recombinant human wild-type N-terminal His-tagged PDIA1 expressed in Escherichia coli strain BL21(DE3) using bovine insulin as substrate preincubated for 1 hr followed by substrate addition. An outline of the steps:
(§1)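 IC50 from dose-response curves; PDI reductase assay for enzyme, MTT in U-87 MG cells for cytotoxicity; mean ± SD of at least three independent experiments.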
Target sequence in this assay (P07237 whole entry): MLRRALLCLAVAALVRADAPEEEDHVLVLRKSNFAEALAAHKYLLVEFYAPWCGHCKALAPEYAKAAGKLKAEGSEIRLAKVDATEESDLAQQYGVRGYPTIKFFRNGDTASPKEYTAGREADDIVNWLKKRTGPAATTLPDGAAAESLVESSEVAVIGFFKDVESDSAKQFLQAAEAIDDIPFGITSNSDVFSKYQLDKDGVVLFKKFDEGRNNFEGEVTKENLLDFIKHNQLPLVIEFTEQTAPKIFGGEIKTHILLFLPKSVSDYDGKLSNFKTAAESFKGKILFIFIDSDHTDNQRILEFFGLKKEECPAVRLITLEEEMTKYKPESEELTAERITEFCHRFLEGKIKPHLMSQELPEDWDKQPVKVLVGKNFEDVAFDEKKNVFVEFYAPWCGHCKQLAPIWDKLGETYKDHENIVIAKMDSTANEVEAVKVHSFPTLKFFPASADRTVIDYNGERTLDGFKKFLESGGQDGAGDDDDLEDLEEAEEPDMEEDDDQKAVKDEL

Series [3] deals with T2, Protein disulfide-isomerase. Briefly: Inhibition of N-(4-(5,5-Difluoro-1,3,7,9-tetramethyl-5H-4(Gamma4),5(Gamma4)-dipyrrolo[1,2-c:2',1'-f][1,3,2]diazaborinin-10-yl))-N-(2-(4-((6-hydroxybenzo[d]-[1,3]dioxol-5-yl)(piperidin-1-yl)methyl)benzamido)ethyl)-benzamide binding to PDIA1 in human U-87 MG cell lysates measured after 24 hrs by PAGE analysis. The format is subcellular.
Target sequence in this assay (P07237 18-508 limits assumed): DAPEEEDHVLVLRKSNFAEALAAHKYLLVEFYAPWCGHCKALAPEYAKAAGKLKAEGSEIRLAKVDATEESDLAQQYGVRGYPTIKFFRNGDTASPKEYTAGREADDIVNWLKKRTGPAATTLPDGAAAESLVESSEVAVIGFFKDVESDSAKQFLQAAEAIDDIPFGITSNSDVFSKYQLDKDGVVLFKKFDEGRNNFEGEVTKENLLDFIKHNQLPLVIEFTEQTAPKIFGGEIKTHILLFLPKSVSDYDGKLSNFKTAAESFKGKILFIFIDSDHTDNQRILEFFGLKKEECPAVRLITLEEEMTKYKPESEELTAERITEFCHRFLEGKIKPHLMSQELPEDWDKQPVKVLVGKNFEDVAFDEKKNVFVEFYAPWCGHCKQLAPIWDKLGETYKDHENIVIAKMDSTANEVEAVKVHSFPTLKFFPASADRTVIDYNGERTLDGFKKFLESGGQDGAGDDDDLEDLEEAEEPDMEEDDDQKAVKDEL

Series [4] addresses T3, Protein disulfide-isomerase A2 (Homo sapiens, UniProt Q13087).
T3 sequence (Q13087 whole entry): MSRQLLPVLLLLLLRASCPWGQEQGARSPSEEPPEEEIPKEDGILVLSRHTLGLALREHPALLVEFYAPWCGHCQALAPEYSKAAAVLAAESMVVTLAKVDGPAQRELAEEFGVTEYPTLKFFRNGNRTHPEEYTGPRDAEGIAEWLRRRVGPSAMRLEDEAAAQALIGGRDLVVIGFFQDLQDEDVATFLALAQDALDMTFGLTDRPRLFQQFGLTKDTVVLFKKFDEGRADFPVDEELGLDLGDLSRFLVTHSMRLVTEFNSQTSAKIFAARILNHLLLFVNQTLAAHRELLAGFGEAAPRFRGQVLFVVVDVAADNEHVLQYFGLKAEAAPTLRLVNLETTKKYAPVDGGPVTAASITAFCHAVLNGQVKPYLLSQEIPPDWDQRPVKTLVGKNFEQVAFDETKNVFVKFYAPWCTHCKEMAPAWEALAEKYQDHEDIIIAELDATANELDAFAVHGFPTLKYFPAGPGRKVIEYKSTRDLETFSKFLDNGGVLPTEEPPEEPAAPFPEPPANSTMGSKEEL
The series is described as follows: Inhibition of N-(4-(5,5-Difluoro-1,3,7,9-tetramethyl-5H-4(Gamma4),5(Gamma4)-dipyrrolo[1,2-c:2',1'-f][1,3,2]diazaborinin-10-yl))-N-(2-(4-((6-hydroxybenzo[d]-[1,3]dioxol-5-yl)(piperidin-1-yl)methyl)benzamido)ethyl)-benzamide binding to recombinant PDIA2 (unknown origin) measured after 24 hrs by PAGE analysis.

In series [5] the target is T2, Protein disulfide-isomerase. Briefly: Binding affinity to recombinant human wild-type N-terminal His-tagged PDIA1 expressed in Escherichia coli strain BL21(DE3) at 20 uM measured after 24 hrs in presence of BSA by SDS PAGE analysis.
Target sequence in this assay (P07237 18-508 limits assumed): as the sequence (P07237 18-508 limits assumed) above
Series [6] addresses T4, Albumin (Bos taurus, UniProt P02769). The series is described as follows: Binding affinity to fetal bovine serum albumin at 20 uM measured after overnight incubation in presence of cell free DMEM medium by gel based assay. The format is ADME. To be noted: cattle.
Series [7] can be described thus: Drug uptake in human A 172 cell nucleus at 10 uM measured after 24 hrs by PDI antibody/DAPI staining based confocal microscopic analysis. To be noted: a 172, 24 h. The format is ADME, subcellular.
Series [8] addresses T2, Protein disulfide-isomerase. Briefly: Binding affinity to PDIA1 in human U-87 MG cells at 40 uM measured after 24 hrs in presence of fetal bovine serum by Western blot analysis. The format is cell-based. In general terms: In western blotting, separated proteins are transferred to a membrane and probed.
Target sequence in this assay (P07237 18-508 limits assumed): as the sequence (P07237 18-508 limits assumed) above
Series [9] has as its target T4, Albumin. Briefly: Binding affinity to fetal bovine serum albumin at 40 uM measured after 24 hrs in presence of human U-87 MG cells by Western blot analysis. The format is ADME, cell-free. To be noted: cattle.
Series [10] can be described thus: Drug uptake in human A 172 cell endoplasmic reticulum at 10 uM measured after 24 hrs by PDI antibody/DAPI staining based confocal microscopic analysis. The format is ADME, subcellular. To be noted: a 172, 24 h.
Series [11] deals with T2, Protein disulfide-isomerase. Briefly: Inhibition of recombinant human wild-type N-terminal His-tagged PDIA1 expressed in Escherichia coli strain BL21(DE3) at 10 to 40 uM using bovine insulin as substrate preincubated for 1 hr followed by substrate addition. To be noted: dose microM 10-40, time 1.0 hrs.
Target sequence in this assay (P07237 18-508 limits assumed): as the sequence (P07237 18-508 limits assumed) above
The nature of series [12]: Drug uptake in human A 172 cell cytoplasm at 10 uM measured after 24 hrs by PDI antibody/DAPI staining based confocal microscopic analysis. The conditions noted are these: a 172, 24 h. The format is ADME, subcellular.
Series [13] concerns the target T2, Protein disulfide-isomerase. The series is described as follows: Binding affinity to PDIA1 in human U-87 MG cells at 10 uM measured after 24 hrs in absence of fetal bovine serum by coomassie staining GFP channel based assay. The format is cell-based.
Target sequence in this assay (P07237 18-508 limits assumed): as the sequence (P07237 18-508 limits assumed) above
Series [14] shares this target. The series is described as follows: Binding affinity to recombinant human wild-type N-terminal His-tagged PDIA1 expressed in Escherichia coli strain BL21(DE3) assessed as change in melting temperature at 100 uM by ROX dye based thermal shift assay.
Target sequence in this assay (P07237 18-508 limits assumed): as the sequence (P07237 18-508 limits assumed) above
Series [15] concerns U-87 MG. The series is described as follows: Cytotoxicity against human U-87 MG cells assessed as growth inhibition at 30 uM measured after 72 hrs by MTT assay relative to control. The format is functional, U-87MG ATCC. The conditions noted are these: read-out: GI. The gist of the method: (§2)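 Single-concentration screen: percent inhibition of cell growth at 30 μM in U-87 MG and MIA PaCa-2 cells by MTT.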
(Tetrazolium dyes change colour on reduction, which living cells bring about.)

Series [16] has as its target T2, Protein disulfide-isomerase. Briefly: Irreversible inhibition of recombinant human wild-type N-terminal His-tagged PDIA1 expressed in Escherichia coli strain BL21(DE3) at 400 uM using bovine insulin as substrate preincubated for 30 mins followed by 100-fold dilution substrate addition further incubated for 1 hr and subsequent substrate addition. To be noted: time 1.5 hrs.

For series [17] the target is unchanged. The series is described as follows: Inhibition of recombinant human wild-type N-terminal His-tagged PDIA1 expressed in Escherichia coli strain BL21(DE3) at 10 uM using bovine insulin as substrate […]. The gist of the method:
(§3)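 Compound incubated with N-acetyl cysteine before addition to the PDI reductase assay with PDIA1, at a final compound concentration of 10 μM.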

For series [18] the target is unchanged. Briefly: Inhibition of recombinant human wild-type N-terminal His-tagged PDIA1 expressed in Escherichia coli strain BL21(DE3) at 10 uM using bovine insulin as substrate preincubated for 1 hr followed by substrate addition in presence of N-acetyl cysteine. An outline of the steps: as §3
The subject of series [19] is MIA PaCa-2. The series is described as follows: Cytotoxicity against human MIA PaCa-2 cells assessed as growth inhibition at 30 uM measured after 72 hrs by MTT assay relative to control. The format is functional. To be noted: read-out: GI. The gist of the method:
as §2

Series [20] deals with T2, Protein disulfide-isomerase. The series is described as follows: Inhibition of recombinant human wild-type N-terminal His-tagged PDIA1 expressed in Escherichia coli strain BL21(DE3) assessed as ratio of Kinact to Ki using bovine insulin as substrate preincubated for 5 to 60 mins followed by substrate addition. The conditions noted are these: time min 5-60. An outline of the steps:
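Activity measured in PDI reductase assay (insulin substrate, absorbance followed over time) at several inhibitor concentrations and preincubation times of 5 to 60 minutes; kinact/KI derived from concentration- and time-dependent inhibition curves.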

Series [21] has the same target. Briefly: Displacement of PACMA57 from recombinant human wild-type N-terminal His-tagged PDIA1 expressed in Escherichia coli strain BL21(DE3) at 100 uM measured after overnight incubation by gel-based imaging analysis.
Series [22] deals with U-87 MG. The series is described as follows: Cytotoxicity against human U-87 MG cells assessed as growth inhibition measured after 72 hrs by MTT assay. The format is functional, cell-based, U-87MG ATCC. An outline of the steps:
as §1

In series [23] the test system is Protein disulfide-isomerase (Homo sapiens), P07237 [H256A]. The series is described as follows: Inhibition of recombinant human wild-type N-terminal His-tagged PDIA1 H256A mutant expressed in Escherichia coli strain BL21(DE3) using bovine insulin as substrate preincubated for 1 hr followed by substrate addition.
Chain of Protein disulfide-isomerase (Homo sapiens), P07237 [H256A] (P07237 whole entry H256A): as the sequence (P07237 whole entry) above, with H256A counted along it
In series [24] the target is T2, Protein disulfide-isomerase. The series is described as follows: Inhibition of recombinant human wild-type N-terminal His-tagged PDIA1 expressed in Escherichia coli strain BL21(DE3) at 40 uM using bovine insulin as substrate preincubated for 1 hr followed by substrate addition relative to control.
Series [25] concerns U-87 MG. The series is described as follows: Inhibition of colony formation in BSO-treated human U-87 MG cells at 0.3 to 3 uM measured after 10 to 14 days by crystal violet staining based assay. The format is functional, cell-based. To be noted: U-87MG ATCC, dose microM 0.3-3, time day 10-14. An outline of the steps: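 U-87 MG cells pretreated with BSO for 24 hours before compound addition; read-out by colony formation assay.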

In series [26] the target is T2, Protein disulfide-isomerase. The series is described as follows: Displacement of ANS from recombinant human wild-type N-terminal His-tagged PDIA1 expressed in Escherichia coli strain BL21(DE3) at 100 uM measured after 1 hr by fluorescence assay.
Series [27] has the same target. The series is described as follows: Inhibition of recombinant human wild-type N-terminal His-tagged PDIA1 expressed in Escherichia coli strain BL21(DE3) at 10 uM using bovine insulin as substrate preincubated for 1 hr followed by substrate addition in presence of glutathione. An outline of the steps: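 Glutathione added to the PDI reaction buffer before 10 μM compound; screening done with 5 mM GSH, reductase assay DTT at 500 μM.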

pIC50: −log10 of the molar value. Calls of active or inactive are those of the source. The calls are words filed in the database; no cut-off is given here.

T4 sequence (P02769 whole entry): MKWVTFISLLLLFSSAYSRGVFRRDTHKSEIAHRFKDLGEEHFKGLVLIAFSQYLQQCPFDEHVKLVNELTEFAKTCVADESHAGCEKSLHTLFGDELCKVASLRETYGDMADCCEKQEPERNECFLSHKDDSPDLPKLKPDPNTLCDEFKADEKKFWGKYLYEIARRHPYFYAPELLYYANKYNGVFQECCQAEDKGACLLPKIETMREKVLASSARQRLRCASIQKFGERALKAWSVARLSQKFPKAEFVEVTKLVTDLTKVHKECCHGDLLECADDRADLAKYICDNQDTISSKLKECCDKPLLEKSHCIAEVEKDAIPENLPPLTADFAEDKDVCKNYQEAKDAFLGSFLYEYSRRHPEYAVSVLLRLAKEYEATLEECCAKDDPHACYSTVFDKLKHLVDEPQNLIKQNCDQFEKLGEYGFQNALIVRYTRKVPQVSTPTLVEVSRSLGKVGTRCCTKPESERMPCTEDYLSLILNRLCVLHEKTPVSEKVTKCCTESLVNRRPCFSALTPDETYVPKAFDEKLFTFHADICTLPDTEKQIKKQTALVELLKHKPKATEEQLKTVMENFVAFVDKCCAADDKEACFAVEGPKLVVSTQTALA

For `Oc1cc2c(cc1C(c1ccccc1)N1CCCCC1)OCO2` (stereo not drawn), the “inhibition (INH)” value in series [1] and in series [4] was “Dose-dependent effect” throughout. For the same compound, the pIC50 in series [2] is 5.54. Besides, in series [3], the inhibition entry was “Dose-dependent effect”.

For `CC1=CC(C)=[N+]2C1=C(c1ccc(NC(=O)c3ccc(C(c4cc5c(cc4O)OCO5)N4CCCCC4)cc3)cc1)c1c(C)cc(C)n1[B-]2(F)F` (stereo not drawn), the result in series [5] was Active. Further, the outcome in [6] and in [9] was Active. Besides, the Drug uptake entry in series [7], in [10] and in series [12] was “Active” in each case. Further, the result in series [8] and in series [13] was inactive. In addition, the inhibition result in series [11] is “inactive”.

Regarding `COc1ccc(C(c2cc3c(cc2O)OCO3)N2CCOCC2)cc1OC` (stereo not drawn), the ΔTm in [14] was -0.36 °C. Further, the inhibition of growth at 30 µM in series [15] and in [19] was more than 40% each time. Moreover, the inhibition entry in series [16], in [17], in [21], in [23] and in series [25] was “Active” throughout. Further, the inhibition entry in series [18], in [26] and in [27] was “inactive” throughout. The Ratio in [20] is 2.6 10^3/M/s. Also, the pIC50 is 6.52 in [2] and 4.74 in series [22]. Besides, the inhibition in series [24] is 50%.
